Source: ChEMBL document CHEMBL1124310, “Antiinflammatory 2,6-di-tert-butyl-4-(2-arylethenyl)phenols” (J Med Chem, 1989)

Key:
[1] = target: T1, Polyunsaturated fatty acid 5-lipoxygenase (Homo sapiens) (UniProt P09917); experiment: Inhibitory activity against lipoxygenase (LO) at 1 uM concentration; % inhibition not statistically different from control
T1 sequence (whole entry): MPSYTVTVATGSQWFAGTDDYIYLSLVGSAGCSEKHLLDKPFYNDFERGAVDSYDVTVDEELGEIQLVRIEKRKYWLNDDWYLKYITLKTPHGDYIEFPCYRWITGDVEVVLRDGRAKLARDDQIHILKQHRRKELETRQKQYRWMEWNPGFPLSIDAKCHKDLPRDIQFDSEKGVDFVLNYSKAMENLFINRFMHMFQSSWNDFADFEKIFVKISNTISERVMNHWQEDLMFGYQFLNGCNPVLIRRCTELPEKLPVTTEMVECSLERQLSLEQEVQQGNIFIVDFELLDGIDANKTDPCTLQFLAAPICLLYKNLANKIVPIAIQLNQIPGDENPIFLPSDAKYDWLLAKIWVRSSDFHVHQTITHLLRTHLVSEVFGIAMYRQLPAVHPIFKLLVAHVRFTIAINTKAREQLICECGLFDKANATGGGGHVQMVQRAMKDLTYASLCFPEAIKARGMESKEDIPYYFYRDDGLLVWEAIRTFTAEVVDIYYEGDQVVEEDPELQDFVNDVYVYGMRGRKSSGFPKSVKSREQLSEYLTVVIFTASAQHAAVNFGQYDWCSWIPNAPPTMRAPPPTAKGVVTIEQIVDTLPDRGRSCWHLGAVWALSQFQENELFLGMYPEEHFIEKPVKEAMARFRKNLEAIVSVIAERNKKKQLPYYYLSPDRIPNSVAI
Method in brief: (§1)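 Human peripheral blood leukocytes (5 × 10^6/0.5 mL) in pH 7.2 phosphate buffer with 0.6 mM Ca2+ and 1.0 mM Mg2+ incubated with compound for 15 min at 37 °C with shaking. 5-HETE band area measured as % of total radioactivity. Inhibition = (1 − cmd/cntl) × 100; single determination in duplicate; ANOVA, p<0.05.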

[2] = target: T1, Polyunsaturated fatty acid 5-lipoxygenase (Homo sapiens); experiment: Inhibitory activity against lipoxygenase (LO) at 10 uM concentration; method in brief: as §1
[3] = tested on: Rattus norvegicus; experiment: Inhibitory activity against developing adjuvant-induced arthritis (Dev AA) in rat at 25 mg/kg concentration; format: functional
[4] = target: T1, Polyunsaturated fatty acid 5-lipoxygenase (Homo sapiens); experiment: Inhibitory activity against lipoxygenase (LO) at 1 uM concentration; method in brief: as §1
[5] = tested on: Rattus norvegicus; experiment: Inhibitory activity against developing adjuvant-induced arthritis (Dev AA) in rat at 50 mg/kg concentration; format: functional
[6] = tested on: Rattus norvegicus; experiment: Inhibitory activity against developing adjuvant-induced arthritis (Dev AA) in rat at 5 mg/kg concentration; format: functional
[7] = target: T1, Polyunsaturated fatty acid 5-lipoxygenase (Homo sapiens); experiment: Inhibitory activity against 5-lipoxygenase at 1 uM concentration; method in brief: as §1
[8] = target: T2, Cyclooxygenase (Homo sapiens, UniProt P35354+P23219); experiment: Inhibitory activity against Prostaglandin G/H synthase at 1 uM concentration; format: protein assay
Method in brief: (§2)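 Human platelets (10^7/0.5 mL) in Ca2+-free pH 7 phosphate buffer incubated with compound for 15 min at 37 °C with shaking. Prostaglandin-thromboxane band areas measured as % of total radioactivity. Inhibition = (1 − cmd/cntl) × 100; single determination run in duplicate; ANOVA, p<0.05.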

[9] = target: T2, Cyclooxygenase; experiment: Inhibitory activity against Prostaglandin G/H synthase at 10 uM concentration; format: protein assay; method in brief: as §2
[10] = target: T1, Polyunsaturated fatty acid 5-lipoxygenase (Homo sapiens); experiment: Inhibitory activity against 5-lipoxygenase at 10 uM concentration; method in brief: as §1
[11] = species: Rattus norvegicus; experiment: Effective dose of compound to inhibit acetic acid induced writhing in rat was determined; format: functional
[12] = tested on: Rattus norvegicus; experiment: Effective dose of compound to inhibit carrageenan induced paw edema in rat was determined; format: functional
Method in brief: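 Male CD rats (150 ± 10 g), 10 per group. Compound or vehicle (1% acacia in water) given orally 1 h before subplantar injection of 0.1 mL 1% carrageenan in saline into the right hind paw. Paw volume measured by mercury displacement before dosing and 3 h after carrageenan; the difference is the edema volume.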

[13] = species: Rattus norvegicus; experiment: Effective dose of compound to inhibit adjuvant-induced arthritis (Dev AA) in rat; format: functional
[14] = tested on: Rattus norvegicus; experiment: Inhibitory activity against developing adjuvant-induced arthritis (Dev AA) in rat at 5 mg/kg concentration; decrease in paw volume statistically significant compared to control.; format: functional
[15] = species: Rattus norvegicus; experiment: Dose of compound to produce a 50% ulcerogenic response in rats was determined; format: functional
Method in brief: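 Ulcerogenic dose: value taken as the dose giving 50% response on a graded scale, 0% = no ulcers or redness in stomach or intestines, 100% = major lesions in both stomach and intestines. Method follows a cited procedure.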

[16] = species: Rattus norvegicus; experiment: Effective dose of compound to inhibit established adjuvant arthritis (EstAA) in rat; format: functional
Method in brief: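 Arthritis induced in male Lewis rats with Mycobacterium butyricum adjuvant in the right hind footpad. Rats with arthritis established by day 14 after injection were selected, then dosed orally for 14 days. Noninjected paw volume measured by mercury displacement. % inhibition versus untreated arthritic controls.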

| Structure (SMILES) | inhibition [2] | inhibition [4] | inhibition [7] | inhibition [8] | inhibition [9] | inhibition [10] | inhibition in vivo at 50 mg/kg [5] | further results |
| --- | --- | --- | --- | --- | --- | --- | --- | --- |
| CC(C)(C)c1cc(CCc2cccnc2)cc(C(C)(C)C)c1O | 63% | 13% | – | – | – | – | – | inhibition in vivo at 25 mg/kg [3]: 3% |
| CC(C)c1cc(/C=C/c2cccs2)cc(C(C)C)c1O | – | 82% | – | – | – | – | – | – |
| CCC(C)(C)c1cc(/C=C/c2cccnc2)cc(C(C)(C)CC)c1O | – | 27% | – | – | – | – | – | inhibition in vivo at 25 mg/kg [3]: 50% |
| CC(C)(C)c1cc(/C=C/c2ccccn2)cc(C(C)(C)C)c1O | 88% | 34% | – | – | – | – | 74% | inhibition in vivo at 5 mg/kg [6]: 36% |
| CC(C)(C)c1cc(C(=O)c2cccs2)cc(C(C)(C)C)c1O [PRIFELONE] | 82% | 17% | – | – | – | – | – | inhibition in vivo at 5 mg/kg [6]: 24%; inhibition in vivo at 25 mg/kg [3]: 96% |
| CC(C)(C)c1cc(/C=C/C(=O)c2cccs2)cc(C(C)(C)C)c1O | – | – | 39% | 44% | 75% | 84% | 8% | – |
| Oc1ccc(/C=C/c2cccnc2)cc1 | – | – | – | 28% | 5% | 41% | – | – |
| CC(C)(C)c1cc(/C=C/c2ccc(Cl)c(Cl)c2)cc(C(C)(C)C)c1O | – | – | 18% | -16% | -5% | 3% | 10% | – |
| CC(C)(C)c1cc(/C=C2\CCOC2=O)cc(C(C)(C)C)c1O | – | – | 34% | – | – | 67% | – | inhibition in vivo at 5 mg/kg [6]: 39%; inhibition in vivo at 25 mg/kg [3]: 63% |
| CC(C)(C)c1cc(/C=C/c2ccccc2)cc(C(C)(C)C)c1O | – | – | 12% | 34% | 79% | 14% | 42% | – |
| CC(C)(C)c1cc(/C=C/c2ccccc2C(=O)O)cc(C(C)(C)C)c1O | – | – | 10% | 21% | 53% | – | – | – |
| CC(C)(C)c1cc(/C=C/c2ccc(F)cc2)cc(C(C)(C)C)c1O | – | – | 23% | 52% | 70% | 46% | 58% | – |
| CCC(C)(C)c1cc(/C=C/c2cccs2)cc(C(C)(C)CC)c1O | – | 10% | – | – | – | – | – | inhibition in vivo at 25 mg/kg [3]: 40% |
| CC(C)(C)c1cc(/C=C/c2ccc[n+]([O-])c2)cc(C(C)(C)C)c1O | – | – | 21% | 24% | 73% | 59% | – | inhibition in vivo at 25 mg/kg [3]: 26% |
| CC(C)(C)c1cc(/C=C/c2ccc(Cl)s2)cc(C(C)(C)C)c1O | 28% | 19% | – | – | – | – | 45% | – |
| CC(C)(C)c1cc(/C=C/c2ccsc2)cc(C(C)(C)C)c1O | 81% | 9% | – | – | – | – | 62% | inhibition in vivo at 5 mg/kg [6]: 31% |
| CC(C)(C)c1cc(/C=C/c2cccnc2)cc(C(C)(C)C)c1O | 84% | 26% | – | – | – | – | 82% | ED50 [11]: 3.9 mg/kg; ED50 [12]: 16.5 mg/kg; ED50 [13]: 2.1 mg/kg; inhibition in vivo at 5 mg/kg [14]: 56%; UD50 [15]: 202 mg/kg; ED50 [16]: 4 mg/kg |
| CC(C)(C)c1cc(/C=C/c2ccncc2)cc(C(C)(C)C)c1O | 6% | – | – | – | – | – | 0% | – |
| CC(C)c1cc(/C=C/c2cccnc2)cc(C(C)C)c1O | 87% | 73% | – | – | – | – | – | inhibition in vivo at 25 mg/kg [3]: 17% |

Now from value to compound, other results behind:

| inhibition [2] | inhibition [4] | inhibition [7] | inhibition [8] | inhibition [9] | inhibition [10] | Structure (SMILES) | inhibition in vivo at 50 mg/kg [5] | further results |
| --- | --- | --- | --- | --- | --- | --- | --- | --- |
| 49% | – | – | – | – | – | CC(C)(C)c1cc(C/C=C/c2cccs2)cc(C(C)(C)C)c1O | – | inhibition [1]: 7% |
| 20% | 12% | – | – | – | – | COc1ccc(/C=C/c2cc(C(C)(C)C)c(O)c(C(C)(C)C)c2)cc1OC | 26% | – |
| 85% | 75% | – | – | – | – | Cc1cc(/C=C/c2cccnc2)cc(C(C)(C)C)c1O | – | inhibition in vivo at 25 mg/kg [3]: 22% |
| 22% | – | 19% | 9% | 18% | – | CC(C)(C)c1cc(/C=C/c2cccc(C(F)(F)F)c2)cc(C(C)(C)C)c1O | 0% | – |
| – | – | 16% | 73% | 83% | 69% | CC(C)(C)c1cc(C(=O)/C=C/c2ccsc2)cc(C(C)(C)C)c1O | 13% | – |
| – | – | 6% | 31% | 66% | 16% | CC(C)(C)c1cc(/C=C/c2ccc(Cl)cc2)cc(C(C)(C)C)c1O | 42% | – |
| – | – | 6% | 12% | 52% | 27% | Cc1ccc(/C=C/c2cc(C(C)(C)C)c(O)c(C(C)(C)C)c2)cc1 | 97% | inhibition in vivo at 5 mg/kg [6]: 55% |
| 81% | 29% | – | – | – | – | CC(C)(C)c1cc(/C=C/c2cccnc2)ccc1O | – | inhibition in vivo at 25 mg/kg [3]: 3% |
| – | – | 23% | 54% | 78% | 83% | CCOC(=O)/C(=C\c1cc(C(C)(C)C)c(O)c(C(C)(C)C)c1)c1cccnc1 | 24% | – |
| 91% | – | 53% | 56% | 80% | – | CC(C)(C)c1cc(/C=C/C(=O)c2ccsc2)cc(C(C)(C)C)c1O | 0% | – |
| 59% | – | 10% | 72% | 83% | – | CC(C)(C)c1cc(C(=O)/C=C/c2cccs2)cc(C(C)(C)C)c1O | 0% | – |
| 12% | 18% | – | – | – | – | COc1ccc(/C=C/c2cc(C(C)(C)C)c(O)c(C(C)(C)C)c2)cc1 | 0% | – |
